Results collected from several papers.
Lines come from different studies, so protocols differ.
Target: Bone morphogenetic protein receptor type-1B (BMPR1B, Homo sapiens, UniProt O00238)

`O=C1CCc2cc(Nc3cc(OC4CCOCC4)c([N+](=O)[O-])cc3Cl)ccc2N1` has a remaining binding of 87% (cell-free assay; competition with immobilised ligand; 1 µM).
`CN(C)c1nccc(-c2cnc3ncccn23)n1` gave a remaining binding of 82% (binding; 1 µM).
For `O=C(c1ccc(Nc2nccc(-c3cc4ccccc4s3)n2)cc1)N1CCC(N2CCCC2)CC1`, the remaining binding was 41% (binding; competition with immobilised ligand; 1 µM).
With `F[C@@H]1CCN(c2nccc(-c3cnn4ncccc34)n2)C1` the remaining binding was 72% (binding; 1 µM).
For `COc1cnc(Nc2cccc(S(N)(=O)=O)c2)nc1N1CCN(c2ccccc2)CC1`, the remaining binding was 87% (binding; competition with immobilised ligand; 1 µM).
`Nc1ncc2c(n1)-c1c([nH]c3ccc(C#CC4CC4)cc13)CCCC2` gave a remaining binding of 96% (binding; competition with immobilised ligand; 1 µM).
`N[C@H]1CCN(c2nccc(-c3cnn4ncccc34)n2)C1` gave a remaining binding of 100% (binding; 1 µM).
With `C[C@@H]1CN(c2cc(-c3nn(C)c4ccc(OC5(C)CC5)cc34)ncn2)C[C@H](C)O1` the remaining binding was 77% (cell-free assay; competition with immobilised ligand; 1 µM).
For `CN(C)c1ncc(F)c(-c2cnn3ncccc23)n1`, the remaining binding was 64% (binding; 1 µM).
`CCCCN(CCCC)C(=O)CN1C[C@H](c2cc(OC)c3c(c2)OCO3)[C@@H](C(=O)O)[C@@H]1CC(C)(C)CCC` gave a remaining binding of 59% (cell-free assay; competition with immobilised ligand; 1 µM).
With `c1cncc(-c2cccc(Nc3nccc(NC4CCCCC4)n3)c2)c1` the remaining binding was 47% (binding; competition with immobilised ligand; 10 µM).
The remaining binding of `CNC(=O)Nc1ccc2c(c1)[C@@]1(CC2)OC(=O)N(CC(=O)N(Cc2ccc(F)cc2)[C@@H](C)C(F)(F)F)C1=O` is reported as 100% (cell-free assay; competition with immobilised ligand; 1 µM).
The remaining binding of `C=CC(=O)N1CCC(C(=O)NCC(=O)N2CCN(c3nc(-c4cnc(N)nc4C(F)F)nc(N4CCOCC4)n3)CC2)CC1` is reported as 64% (binding; competition with immobilised ligand; 1 µM).
The remaining binding of `FC(F)(F)Oc1cccc(-c2cnc3ccc(-c4ccncc4)nn23)c1` is reported as 22% (cell-free assay; competition with immobilised ligand; 5 µM).
For `COCCOc1nc(-c2ccc(Cl)nc2)nc2c1CN(C(=O)c1ncn3ccccc13)CC2`, the remaining binding was 100% (cell-free assay; competition with immobilised ligand; 0.1 µM).
`c1cnn2ncc(-c3ccnc(N4CCC45COC5)n3)c2c1` has a remaining binding of 52% (binding; 1 µM).
`O=C(NCCCN1CCOCC1)c1ccc(Nc2ncc(Cl)c(-c3ccc(Cl)s3)n2)cc1` gave a remaining binding of 56% (binding; competition with immobilised ligand; 1 µM).
`CCN1CCN(Cc2ccc(C(=O)Nc3ccc(C)c(Oc4ccc5c(c4)CC(=O)N5)c3)cc2C(F)(F)F)CC1` has a remaining binding of 100% (binding; competition with immobilised ligand; 1 µM).
The remaining binding of `CCOC(=O)c1cc2cc(-c3cc(C(=O)NCc4ccc(C(=O)O)cc4)nn3C)ccc2[nH]1` is reported as 96% (cell-free assay; competition with immobilised ligand; 0.1 µM).
For `O=C(NCC1CCOCC1)c1n[nH]cc1NC(=O)c1c(F)cccc1F`, the remaining binding was 90% (binding; competition with immobilised ligand; 1 µM).
`O=C(c1ccc(Nc2ncc(Cl)c(-c3ccc(Cl)s3)n2)cc1)N1CCC(N2CCCC2)CC1` gave a remaining binding of 18% (binding; competition with immobilised ligand; 1 µM).
For `CN(C)c1nccc(-c2cnn3ncccc23)n1`, the remaining binding was 76% (binding; 1 µM).
